Structures are written as SMILES. Activity calls are given as the source filed them. No cut-off for these calls is given here.

For data set [1], the target named is Prostaglandin F2-alpha receptor (Bos taurus, UniProt P37289). Description: Displacement of [3H]PGF2 alpha from FP receptor in bovine corpus luteum membrane. It is filed as cell membranes. Put shortly: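 Nonspecific binding was set with 10 µM unlabeled PGF2α or cloprostenol. Bound and free ligand were separated by vacuum filtration on PEI-soaked GF/B filters and counted. Ki came from nonlinear fitting across several experiments.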
A general note: Displacement assays read how much labelled ligand stays bound in the presence of the test substance.

Data set [2] concerns the target Prostaglandin F2-alpha receptor (Mus musculus, UniProt P43117). Description: Agonist activity at FP receptor in Swiss mouse 3T3 cells assessed as [3H]-IP accumulation by scintillation counting. It is filed as functional, cell-based. Put shortly:
(§1)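 Swiss 3T3 mouse fibroblasts carry an endogenous FP receptor. They were rinsed in DMEM/F-12 with 10 mM LiCl, then exposed to agonist or vehicle in that medium for 60 min at 37 °C. The reaction was stopped with ice-cold 0.1 M formic acid. Total [3H]-IPs were eluted with ammonium formate in formic acid and counted by scintillation. EC50 and Emax came from nonlinear fits of concentration-response curves pooled from several experiments.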

For data set [3], the target named is Prostaglandin F2-alpha receptor (Mus musculus) (UniProt P43117). Description: Agonist activity at FP receptor in Swiss mouse 3T3 cells assessed as [3H]-IP accumulation by scintillation counting relative to control. It counts as functional, cell-based. Put shortly: as §1
Data set [4] is filed under the species Oryctolagus cuniculus. Description: Effect on ocular irritation in New Zealand albino rabbit assessed as incidence of conjunctival hyperemia at 1 ug after 1 to 5 hrs. It is filed as functional, Conjunctiva. Put shortly:
(§2)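 Topical single 30 µL drop into both eyes of each of five rabbits, doses 0.03–100 µg. Vehicle was trimethamine/boric acid buffer with 4.6% mannitol, HCO-40, 0.01% EDTA and 0.01% benzalkonium chloride, pH 7.4. Eyes were scored at 1, 2, 3 and 5 h. The percent of eyes scoring +2 or greater, pooled across all time points, is reported as study % incidence. Qualitative, with no statistics.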

The species named for data set [5] is Oryctolagus cuniculus. Description: Effect on ocular irritation in New Zealand albino rabbit assessed as incidence of conjunctival swelling at 1 ug after 1 to 5 hrs. It is filed as functional, Conjunctiva. An outline of the steps:
as §2

The species named for data set [6] is Oryctolagus cuniculus. Description: Effect on ocular irritation in New Zealand albino rabbit assessed as incidence of ocular discharge at 0.03 ug after 1 to 5 hrs. It is filed as functional, Eye. An outline of the steps: as §2
The species named for data set [7] is Oryctolagus cuniculus. Description: Effect on ocular irritation in New Zealand albino rabbit assessed as incidence of conjunctival hyperemia at 0.1 ug after 1 to 5 hrs. It counts as functional, Conjunctiva. An outline of the steps:
as §2

The species named for data set [8] is Oryctolagus cuniculus. Description: Effect on ocular irritation in New Zealand albino rabbit assessed as incidence of conjunctival swelling at 0.1 ug after 1 to 5 hrs. It is filed as functional, Conjunctiva. Put shortly: as §2
The species entered for data set [9] is Oryctolagus cuniculus. Description: Effect on ocular irritation in New Zealand albino rabbit assessed as incidence of ocular discharge at 0.1 ug after 1 to 5 hrs. It counts as functional, Eye. Put shortly:
as §2

The species entered for data set [10] is Oryctolagus cuniculus. Description: Effect on ocular irritation in New Zealand albino rabbit assessed as incidence of conjunctival hyperemia at 0.3 ug after 1 to 5 hrs. It counts as functional, Conjunctiva. Put shortly: as §2
For data set [11], the species on record is Oryctolagus cuniculus. Description: Effect on ocular irritation in New Zealand albino rabbit assessed as incidence of conjunctival swelling at 0.3 ug after 1 to 5 hrs. It counts as functional, Conjunctiva. An outline of the steps: as §2
The species entered for data set [12] is Oryctolagus cuniculus. Description: Effect on ocular irritation in New Zealand albino rabbit assessed as incidence of ocular discharge at 0.3 ug after 1 to 5 hrs. It counts as functional, Eye. Put shortly: as §2
The species named for data set [13] is Oryctolagus cuniculus. Description: Effect on ocular irritation in New Zealand albino rabbit assessed as incidence of ocular discharge at 1 ug after 1 to 5 hrs. It is filed as functional, organism-based, Eye. An outline of the steps: as §2
Data set [14] is filed under the species Oryctolagus cuniculus. Description: Effect on ocular irritation in New Zealand albino rabbit assessed as incidence of conjunctival hyperemia at 3 ug after 1 to 5 hrs. It is filed as functional, Conjunctiva. Put shortly: as §2
The species entered for data set [15] is Oryctolagus cuniculus. Description: Effect on ocular irritation in New Zealand albino rabbit assessed as incidence of conjunctival swelling at 3 ug after 1 to 5 hrs. It counts as functional, Conjunctiva. An outline of the steps:
as §2

Data set [16] is filed under the species Oryctolagus cuniculus. Description: Effect on ocular irritation in New Zealand albino rabbit assessed as incidence of ocular discharge at 3 ug after 1 to 5 hrs. It is filed as functional, Eye. Put shortly: as §2
Data set [17] is filed under the species Oryctolagus cuniculus. Description: Effect on ocular irritation in New Zealand albino rabbit assessed as incidence of conjunctival hyperemia at 10 ug after 1 to 5 hrs. It counts as functional, Conjunctiva. Put shortly:
as §2

For data set [18], the species on record is Oryctolagus cuniculus. Description: Effect on ocular irritation in New Zealand albino rabbit assessed as incidence of conjunctival swelling at 10 ug after 1 to 5 hrs. It counts as functional, Conjunctiva. Put shortly:
as §2

The species named for data set [19] is Oryctolagus cuniculus. Description: Effect on ocular irritation in New Zealand albino rabbit assessed as incidence of ocular discharge at 10 ug after 1 to 5 hrs. It counts as functional, Eye. An outline of the steps:
as §2

The species named for data set [20] is Oryctolagus cuniculus. Description: Effect on ocular irritation in New Zealand albino rabbit assessed as incidence of conjunctival hyperemia at 30 ug after 1 to 5 hrs. It is filed as functional, Conjunctiva. Put shortly: as §2
The species named for data set [21] is Oryctolagus cuniculus. Description: Effect on ocular irritation in New Zealand albino rabbit assessed as incidence of conjunctival swelling at 30 ug after 1 to 5 hrs. It is filed as functional, Conjunctiva. An outline of the steps:
as §2

For data set [22], the species on record is Oryctolagus cuniculus. Description: Effect on ocular irritation in New Zealand albino rabbit assessed as incidence of ocular discharge at 30 ug after 1 to 5 hrs. It counts as functional, Eye. Put shortly: as §2
Data set [23] is filed under the species Felis catus. Description: Acute […] response in normotensive cat assessed as AUC (1 to 5 hrs) at 0.1 ug. It counts as functional. An outline of the steps: (§3)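 Conscious cats held in cat bags under uniform room lighting. Horizontal pupil diameter read with a hand-held micrometer, then again at 0.5, 1, 1.5, 2, 2.5, 3, 4 and 5 h after topical dosing. The AUC of pupil diameter change versus time over 1–5 h was computed from group averages. Ranking is qualitative, with no statistics.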

The species entered for data set [24] is Felis catus. Description: Acute […] response in normotensive cat assessed as AUC (1 to 5 hrs) at 0.3 ug. It counts as functional. An outline of the steps:
as §3

Data set [25] is filed under the species Felis catus. Description: Acute […] response in normotensive cat assessed as AUC (1 to 5 hrs) at 1 ug. It counts as functional. An outline of the steps: as §3
Data set [26] is filed under the species Felis catus. Description: Toxicity in normotensive cat assessed as ocular irritation. It is filed as organism-based, Eye. As to conditions: in vivo.
Data set [27] is filed under the species Felis catus. Description: Toxicity in normotensive cat assessed as discomfort. It is filed as organism-based. As to conditions: in vivo.
For data set [28], the species on record is Oryctolagus cuniculus. Description: Effect on ocular irritation in New Zealand albino rabbit assessed as incidence of conjunctival swelling at 0.03 ug after 1 to 5 hrs. It is filed as functional, Conjunctiva. An outline of the steps: as §2
Data set [29] is filed under the species Oryctolagus cuniculus. Description: Effect on ocular irritation in New Zealand albino rabbit assessed as incidence of conjunctival hyperemia at 0.03 ug after 1 to 5 hrs. It is filed as functional, Conjunctiva. Put shortly:
as §2

Data set [30] is filed under the species Macaca fascicularis. Description: Induction of miosis in monkey. The note with it: cynomolgus monkey, in vivo.
The species entered for data set [31] is Macaca fascicularis. Description: Toxicity in monkey assessed as drug tolerance. As to conditions: cynomolgus monkey, in vivo.
The species named for data set [32] is Macaca fascicularis. Description: Inhibition of intraocular pressure in hypertensive monkey at 1 ug, bid. The note with it: Eye.
For data set [33], the species on record is Macaca fascicularis. Description: Inhibition of intraocular pressure in hypertensive monkey at 3 ug, bid after 5th dose. On the set-up: scale not given: the % may be the effect or the level left.
Data set [34] is filed under the species Macaca fascicularis. Description: Inhibition of intraocular pressure in hypertensive monkey at 3 ug after first instillation. The arrangement: scale not given: the % may be the effect or the level left.
For data set [35], the species on record is Macaca fascicularis. Description: Inhibition of intraocular pressure in hypertensive monkey at 3 ug, bid after 4th dose measured after 16 hrs. On the set-up: scale not given: the % may be the effect or the level left.
The species named for data set [36] is Oryctolagus cuniculus. Description: Effect on ocular irritation in New Zealand albino rabbit assessed as incidence of conjunctival hyperemia at 1.8 ug after 1 to 5 hrs. It is filed as functional, Conjunctiva. Put shortly: as §2
Data set [37] is filed under the species Oryctolagus cuniculus. Description: Effect on ocular irritation in New Zealand albino rabbit assessed as incidence of conjunctival swelling 1.8 ug after 1 to 5 hrs. It counts as functional, Conjunctiva. An outline of the steps: as §2
The species entered for data set [38] is Oryctolagus cuniculus. Description: Effect on ocular irritation in New Zealand albino rabbit assessed as incidence of ocular discharge 1.8 ug after 1 to 5 hrs. It counts as functional, Eye. Put shortly: as §2

Chain of Prostaglandin F2-alpha receptor (Mus musculus) (P43117 whole entry): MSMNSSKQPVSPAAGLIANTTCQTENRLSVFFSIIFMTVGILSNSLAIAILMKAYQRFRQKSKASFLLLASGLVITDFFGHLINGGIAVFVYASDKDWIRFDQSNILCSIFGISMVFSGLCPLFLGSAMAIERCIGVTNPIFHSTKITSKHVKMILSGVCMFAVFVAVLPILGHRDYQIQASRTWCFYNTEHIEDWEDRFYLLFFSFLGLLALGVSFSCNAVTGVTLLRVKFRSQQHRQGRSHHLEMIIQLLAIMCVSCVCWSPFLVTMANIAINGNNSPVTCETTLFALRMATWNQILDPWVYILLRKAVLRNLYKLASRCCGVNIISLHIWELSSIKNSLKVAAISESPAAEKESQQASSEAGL
Chain of Prostaglandin F2-alpha receptor (Mus musculus, UniProt P43117) (P43117 whole entry): as above
Chain of Prostaglandin F2-alpha receptor (Bos taurus, UniProt P37289) (P37289 whole entry): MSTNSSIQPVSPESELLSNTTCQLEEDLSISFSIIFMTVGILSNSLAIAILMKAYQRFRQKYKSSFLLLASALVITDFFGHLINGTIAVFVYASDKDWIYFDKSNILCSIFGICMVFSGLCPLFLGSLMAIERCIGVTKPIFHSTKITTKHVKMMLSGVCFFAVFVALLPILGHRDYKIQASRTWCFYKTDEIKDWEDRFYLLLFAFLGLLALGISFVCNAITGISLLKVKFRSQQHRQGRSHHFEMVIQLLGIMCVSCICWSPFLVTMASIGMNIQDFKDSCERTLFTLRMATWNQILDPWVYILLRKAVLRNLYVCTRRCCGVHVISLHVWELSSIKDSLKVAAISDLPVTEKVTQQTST

With `O=C(O)CCC/C=C\C[C@@H]1[C@@H](OC[C@@H](O)COc2cccc(Cl)c2)[C@H](O)C[C@@H]1O`, the inhibition constant Ki in data set [1] amounted to 680 nM. In addition, in [2], the EC50 was 52.4 nM. The Activity in data set [3] was determined as 62%.

Consider `O=C(O)CCC/C=C\C[C@@H]1[C@@H](OC[C@@H](O)CCc2cccc(C(F)(F)F)c2)[C@H](O)C[C@@H]1O`, for which, in data set [1], the inhibitory constant (Ki) amounted to 72 nM. Also, in data set [2], the 50% effective concentration (EC50) amounted to 1.9 nM. Also, in [3], the Activity is 78%.

On to `O=C(O)CCC/C=C\C[C@@H]1[C@@H](OC[C@H](O)CCc2cccc(C(F)(F)F)c2)[C@H](O)C[C@@H]1O`, for which the Ki in data set [1] amounted to 130 nM. Besides, the concentration for a half-maximal effect (EC50) in data set [2] was determined as 5.7 nM. The Activity in [3] came out at 82%.

The compound `O=C(O)CCC/C=C\C[C@@H]1[C@@H](OC[C@H](O)COc2cccc(Cl)c2)[C@H](O)C[C@@H]1O` returned a Ki in data set [1] of 140 nM. The concentration giving a half-maximal response (EC50) in data set [2] worked out at 62.2 nM. In addition, in [3], the Activity turned out to be 86%.

Regarding `CCCCC[C@H](O)/C=C/[C@@H]1[C@@H](C/C=C\CCCC(=O)O)[C@@H](O)C[C@H]1O` [DINOPROST], the Activity in [4] is reported as 100%; in data set [5], 40%.

In the case of `O=C(O)CCC/C=C\C[C@@H]1[C@@H](OC[C@@H](O)COc2ccccc2)[C@H](O)C[C@@H]1O`, the affinity in [1], expressed as Ki, was 120 nM. Besides, the concentration giving a half-maximal response (EC50) in data set [2] stood at 294 nM. Also, the Activity in data set [3] turned out to be 67%.

As for `CC(C)OC(=O)CCC/C=C\C[C@@H]1[C@@H](OC[C@@H](O)CCc2cccc(C(F)(F)F)c2)[C@H](O)C[C@@H]1O`, the Activity is on record as 5% in [6]; 13% in data set [7]; 38% in data set [8]; 3% in [9]; 8% in data set [10]; 25% in data set [11]. The Activity is on record as 3% in data set [12]; 13% in data set [4]; 30% in data set [5]; 5% in data set [13]; 25% in [14]; 8% in data set [15]. Further, the Activity in data set [16] is reported as 0%; in [17], 23%; in data set [18], 35%; in data set [19], 15%; in data set [20], 73%; in data set [21], 45%. Moreover, the Activity in data set [22] is recorded as 0%; in [23], 3.12; in [24] it was 6.57; in data set [25], 10.2; in data set [26], “Non-toxic”; in data set [27], “Non-toxic”. In addition, the Activity in data set [28] is 23%; in data set [29] it was 13%; in data set [30], “Not Active”; in data set [31] it was “Not Active”; in data set [33] it was 30%; in [34], 22%. In [35], the Activity worked out at 21%. Further, in data set [32], the result was inactive.

In the case of `O=C(O)CCC/C=C\C[C@@H]1[C@@H](CC[C@@H](O)CCc2ccccc2)[C@H](O)C[C@@H]1O` [LATANOPROST ACID], affinity in data set [1] was put at a Ki of 98 nM. Also, the EC50 in data set [2] was found to be 31.7 nM. The Activity in [3] was found to be 85%; in data set [36], 45%; in [37], 40%; in data set [38] it was 20%.

In turn, `O=C(O)CCC/C=C\C[C@@H]1[C@@H](OC[C@H](O)COc2ccccc2)[C@H](O)C[C@@H]1O` gave an inhibitory constant (Ki) in data set [1] of 87 nM. Besides, the half-maximal effective concentration (EC50) in data set [2] stood at 68.6 nM. Also, the Activity in data set [3] is 67%.

What is called Ki is a dissociation constant, usually derived from enzyme kinetics or from competition with a known ligand. What is called EC50 is the concentration at which the effect is half-maximal.
